Screens as filed in PubChem BioAssay.
PMI act – activators of human phosphomannose isomerase; P34949; purified human PMI, coupled resazurin fluorescence, 20 min; hits give high values; 1 = vehicle control, 0 substrate-free wells; activation factor at 20 µM; 0.005% of 190,000 active; AID 1214;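 active means activation factor of 2 or more at 20 µM, relative to plate controls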
TNAP inh noacc – inhibitors of human TNAP without phosphate acceptor; P05186; purified TNAP, CDP-star luminescence, 30 min; 0.26% of 200,000 active; inhibition, % at 20 µM;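 active means tissue-nonspecific alkaline phosphatase inhibition above about 50% at 20 µM in the single-dose screen, limit read from the data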;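 further: 0% = DMSO negative control and 100% = EDTA positive control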
Target sequence (P05186 whole entry, looked up): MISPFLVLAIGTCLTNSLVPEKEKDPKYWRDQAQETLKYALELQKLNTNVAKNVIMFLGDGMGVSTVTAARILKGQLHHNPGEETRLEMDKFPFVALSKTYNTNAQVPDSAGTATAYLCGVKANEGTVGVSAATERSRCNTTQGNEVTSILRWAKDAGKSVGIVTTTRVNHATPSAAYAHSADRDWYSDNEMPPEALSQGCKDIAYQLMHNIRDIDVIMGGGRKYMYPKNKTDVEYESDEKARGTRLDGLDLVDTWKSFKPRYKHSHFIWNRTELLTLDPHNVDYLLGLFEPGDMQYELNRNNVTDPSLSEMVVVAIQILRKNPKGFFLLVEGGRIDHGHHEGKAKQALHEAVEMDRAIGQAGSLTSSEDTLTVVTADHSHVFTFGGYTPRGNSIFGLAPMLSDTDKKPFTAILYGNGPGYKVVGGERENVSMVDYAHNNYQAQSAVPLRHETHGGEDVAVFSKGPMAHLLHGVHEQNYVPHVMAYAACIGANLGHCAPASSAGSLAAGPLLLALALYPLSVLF
TNAP inh hi DEA – inhibitors of human TNAP at high phosphate acceptor concentration; AID 1135; inhibition, % at 20 µM; 0.03% of 200,000 active; purified TNAP, CDP-star luminescence, 1 M DEA;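 active means over 50% inhibition of tissue-nonspecific alkaline phosphatase at 20 µM in the single-dose screen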;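 further: plate controls were DMSO wells for no effect and EDTA-quenched wells as full inhibition for full effect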
PMI act hi M6P – activators of human phosphomannose isomerase at near-saturating mannose 6-phosphate; activation factor at 20 µM; P34949; AID 1216; 0.34% of 190,000 active; coupled PMI enzyme assay, resazurin fluorescence, 20 min; hits give high values; 1 = untreated enzyme, 0 = substrate-free blank;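 active means activation factor of 2 or more at 20 µM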
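Test system: human phosphomannose isomerase with PGI, G6PDH, diaphorase coupling enzymes; amount: 15 ng/mL PMI; incubation: enzyme reaction with compound 20 min at room temperature; technique: resorufin fluorescence (Ex 544/Em 590 nm) from resazurin via diaphorase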
TNAP act hiacc – TNAP (human) activation, high acceptor. P05186. purified TNAP, CDP-star luminescence, 1 M DEA, 30 min; hits give high values; 0 = EDTA background, 1 = DMSO-only activity. activation factor at 20 µM. 200,000 tested, under 10 active. AID 1136;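 active means activation factor at least 2 at 20 µM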
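Measured by: Luminescent substrate turnover signal | Test system: Human TNAP | Input: TNAP 1/800 final | Dosing: 20 µM single point | Schedule: 30 min, room temperature | Controls: EDTA wells as negative control, DMSO wells as positive control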
Starred values were filed as active, the others as inactive. A selection: hits, their analogues and other compounds. The true share with any hit is near 0.6%.

SMILES	PMI act	TNAP inh noacc	TNAP inh hi DEA	PMI act hi M6P	TNAP act hiacc
COc1ccc(/C=N/NC(=O)c2ccc(=O)n(C)c2)cc1OC	0.8	-6	3	0.9	1
c1ccc(-c2n[nH]c3c2CCC3)cc1	1.1	73*	-3	1.1	1
C/C(=N/Nc1ccc(C(=O)O)cc1)c1ccc(O)c(O)c1O	0.7	6	8	1.2	0.9
COc1cc(/C=C2\CC/C(=C\c3cc(OC)c(OC)c(OC)c3)C2=O)cc(OC)c1OC	1	2	0	0.9	1
CCc1cccc(CC)c1NC(=O)CSc1nnc(CCC(=O)O)c(=O)[nH]1	1	0	0	1	1
Fc1ccc(-c2csc(=S)[nH]2)cc1	1.6	-3	-2	2.4*	1
COCC(=O)n1nc(-c2ccccc2)nc1NCc1cccs1	1	54*	15	1	0.9
CCC1(c2ccc(Cl)cc2)NC(=S)N(c2ccc(C)cc2)N1 (configuration not stated)	1.3	8	3	1.9	1
CN(C)c1ccc(/C=C/C=C2/SC(=S)N(c3ccccc3)C2=O)cc1	0.8	55*	54*	0.7	0.5
COC(=O)c1cc(C(=O)OC)cc(-n2c(C)cc(C(=O)COC(=O)CNS(=O)(=O)c3ccc(C)cc3)c2C)c1	0.9	15	2	0.9	1
